Measurements reported in ChEMBL document CHEMBL5608194, “Novel neuroprotective 5,6-dihydropyrido[2',1':2,3]imidazo[4,5-c]quinoline derivatives acting through cholinesterase inhibition and CB2 signaling modulation” (Eur J Med Chem, 2024).
The source made the active and inactive calls. No cut-off for these calls is given here.

What was measured:
[1] = tested on: SH-SY5Y; experiment: Neuroprotective activity against MPP+ induced cell death in human SH-SY5Y cells assessed as cell death at 1 uM by YOPRO-1 staining based assay; format: functional
In short: (§1)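 Neuron-like SH-SY5Y co-treated with compound and 5 mM MPP+ for 24 h; centrifuged at 500 × g, medium replaced by 1 μM YO-PRO1 in PBS for 15 min at room temperature; fluorescence 488/530 nm; MPP+ signal set to 100 %; triplicates on at least three independent days.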

[2] = tested on: SH-SY5Y; experiment: Neuroprotective activity against ATRA-differentiated and 3-NPA induced cell death in human SH-SY5Y cells assessed as cell death at 0.1 uM incubated for 48 hrs by propidium iodide staining based fluorescence assay (reference value: 100%); format: functional
In short: (§2)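 ATRA-differentiated SH-SY5Y co-treated with compound and 20 mM 3-nitropropionic acid for 48 h; cell death by propidium iodide fluorescence, 3-NPA-treated signal set to 100 %.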

[3] = Selectivity index, ratio of IC50 for electric eel AChE to IC50 for equine serum BChE
In short: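 Ratio of IC50 values from modified Ellman spectrophotometric assays with electric eel AChE and equine serum BChE. Each used enzyme at 0.2 U/mL final, acetylthiocholine or butyrylthiocholine at 40 μM, and DTNB at 100 μM. Inhibitors were dissolved in DMSO, diluted in water, and tested at five concentrations in triplicate. IC50 came from regression of v0/vi against inhibitor concentration.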

[4] = tested on: SH-SY5Y; experiment: Neuroprotective activity against ATRA-differentiated and MPP+ induced cell death in human SH-SY5Y cells assessed as cell death at 10 uM incubated for 24 hrs by propidium iodide staining based fluorescence assay (reference value: 100%); format: functional
In short: (§3)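 ATRA-differentiated SH-SY5Y co-treated with compound and 5 mM MPP+ for 24 h; cell death by propidium iodide fluorescence, MPP+-treated signal set to 100 %.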

[5] = molecular target: Acetylcholinesterase (Electrophorus electricus, UniProt O42275); experiment: Inhibition of electric eel AChE using acetylthiocholine as substrate by Ellman's method
[6] = tested on: SH-SY5Y; experiment: Inhibition of MPP+ induced mitochondrial depolarization in human SH-SY5Y cells at 1 uM incubated for 2 hrs by JC10 staining based confocal laser scanning microscopy; format: functional
In short: (§4)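 ATRA-differentiated SH-SY5Y co-treated with 5 mM MPP+ and compound for 2 h; mitochondrial membrane potential by JC10 ratiometric red/green signal (plate) and confocal imaging of JC10-stained cells (50 000 cells/well slides); DMSO control set to 100 %; triplicates on three independent days.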

[7] = tested on: SH-SY5Y; experiment: Neuroprotective activity against ATRA-differentiated and 3-NPA induced cell death in human SH-SY5Y cells assessed as cell death at 10 uM incubated for 48 hrs by propidium iodide staining based fluorescence assay (reference value: 100%); format: functional; in short: as §2
[8] = tested on: SH-SY5Y; experiment: Neuroprotective activity against MPP+ induced cell death in human SH-SY5Y cells assessed as cell death at 1 uM incubated for 24 hrs by Cas-3, 7 staining based assay; format: functional
In short: (§5)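 Caspase-3/7 activation with Ac-DEVD-AFC substrate after 24 h co-treatment of neuron-like SH-SY5Y with compound and 5 mM MPP+; MPP+ signal set to 100 %; triplicates on at least three independent days.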

[9] = tested on: SH-SY5Y; experiment: Neuroprotective activity against ATRA-differentiated and 3-NPA induced cell death in human SH-SY5Y cells assessed as cell death at 1 uM incubated for 48 hrs by propidium iodide staining based fluorescence assay (reference value: 100%); format: functional; in short: as §2
[10] = tested on: SH-SY5Y; experiment: Inhibition of MPP+ induced mitochondrial superoxide radical production in human SH-SY5Y cells at 0.1 to 10 uM incubated for 24 hrs by MitoSOX staining based microplate reader assay; format: functional, cell-based; conditions: dose 0.1-10 µM
In short: (§6)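 Neuron-like SH-SY5Y (20 000 cells/well) co-treated with 5 mM MPP+ and compound for 24 h; plates centrifuged, medium replaced by 5 μM MitoSOX in HBSS, 30 min at 37 °C, fluorescence 500/580 nm; MPP+ signal set to 100 %; triplicates on at least four independent days.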

[11] = molecular target: Cholinesterase (Equus caballus, UniProt P81908); experiment: Inhibition of equine serum BChE using butyrylthiocholine as substrate by Ellman's method
In short: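 Equine serum BChE (0.2 U/mL final) with 40 μM butyrylthiocholine and 100 μM DTNB, modified Ellman spectrophotometry; compounds from DMSO diluted in water, five inhibitor concentrations; IC50 from regression of v0/vi versus inhibitor concentration; triplicate.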

[12] = tested on: SH-SY5Y; experiment: Neuroprotective activity against ATRA-differentiated and MPP+ induced cell death in human SH-SY5Y cells assessed as cell death at 0.1 uM incubated for 24 hrs by propidium iodide staining based fluorescence assay (reference value: 100%); format: functional; in short: as §3
[13] = tested on: SH-SY5Y; experiment: Inhibition of MPP+ induced mitochondrial depolarization in human SH-SY5Y cells at 0.1 uM incubated for 2 hrs by JC10 staining based confocal laser scanning microscopy; format: functional; in short: as §4
[14] = tested on: SH-SY5Y; experiment: Neuroprotective activity against ATRA-differentiated and MPP+ induced cell death in human SH-SY5Y cells assessed as cell death at 1 uM by LDH release assay (reference value: 100%); format: functional
In short: (§7)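 ATRA-differentiated SH-SY5Y co-treated with 5 mM MPP+ and compound; cell death by commercial LDH release kit; MPP+ value set to 100 %; triplicates on at least three independent days.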

[15] = tested on: SH-SY5Y; experiment: Cytotoxicity against human SH-SY5Y cells assessed as cell death at 10 uM incubated for 72 hrs by propidium iodide staining based fluorescence assay; format: toxicity
In short: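 SH-SY5Y differentiated to neuron-like phenotype with 10 μM all-trans retinoic acid for 48 h, 20 000 cells/well. Compounds from DMSO stocks (DMSO ≤0.5 %) added, then 72 h exposure. Control wells lysed with 1 % Triton X-100 for 1 min, then all wells stained with propidium iodide for fluorescence read-out. Dead-cell proportion expressed relative to Triton X-100-treated control.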

[16] = tested on: SH-SY5Y; experiment: Inhibition of MPP+ induced superoxide radical production in human SH-SY5Y cells at 1 uM incubated for 24 hrs by microplate reader assay (reference value: 100%); format: functional
In short: (§8)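 Neuron-like SH-SY5Y co-treated with 5 mM MPP+ and compound for 24 h; centrifuged at 500 × g, medium replaced with 10 μM dihydroethidium in PBS for 30 min, fluorescence 500/580 nm; MPP+ signal set to 100 %; triplicates on at least four independent days.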

[17] = tested on: SH-SY5Y; experiment: Neuroprotective activity against ATRA-differentiated and MPP+ induced cell death in human SH-SY5Y cells assessed as cell death at 1 uM incubated for 24 hrs by propidium iodide staining based fluorescence assay (reference value: 100%); format: functional; in short: as §3
[18] = tested on: SH-SY5Y; experiment: Inhibition of MPP+ induced mitochondrial superoxide radical production in human SH-SY5Y cells at 1 uM incubated for 24 hrs by MitoSOX staining based microplate reader assay (reference value: 100%); format: functional; in short: as §6
[19] = tested on: SH-SY5Y; experiment: Neuroprotective activity against MPP+ induced cell death in human SH-SY5Y cells assessed as cell death at 10 uM by YOPRO-1 staining based assay; format: functional; in short: as §1
[20] = tested on: SH-SY5Y; experiment: Inhibition of MPP+ induced mitochondrial superoxide radical production in human SH-SY5Y cells at 10 uM incubated for 24 hrs by MitoSOX staining based microplate reader assay (reference value: 100%); format: functional; in short: as §6
[21] = tested on: SH-SY5Y; experiment: Inhibition of MPP+ induced superoxide radical production in human SH-SY5Y cells at 10 uM incubated for 24 hrs by microplate reader assay (reference value: 100%); format: functional; in short: as §8
[22] = tested on: SH-SY5Y; experiment: Neuroprotective activity against MPP+ induced cell death in human SH-SY5Y cells assessed as cell death at 10 uM incubated for 24 hrs by Cas-3, 7 staining based assay; format: functional; in short: as §5
[23] = tested on: SH-SY5Y; experiment: Neuroprotective activity against ATRA-differentiated and MPP+ induced cell death in human SH-SY5Y cells assessed as cell death at 10 uM by LDH release assay (reference value: 100%); format: functional; in short: as §7

Chain of Acetylcholinesterase (O42275 whole entry): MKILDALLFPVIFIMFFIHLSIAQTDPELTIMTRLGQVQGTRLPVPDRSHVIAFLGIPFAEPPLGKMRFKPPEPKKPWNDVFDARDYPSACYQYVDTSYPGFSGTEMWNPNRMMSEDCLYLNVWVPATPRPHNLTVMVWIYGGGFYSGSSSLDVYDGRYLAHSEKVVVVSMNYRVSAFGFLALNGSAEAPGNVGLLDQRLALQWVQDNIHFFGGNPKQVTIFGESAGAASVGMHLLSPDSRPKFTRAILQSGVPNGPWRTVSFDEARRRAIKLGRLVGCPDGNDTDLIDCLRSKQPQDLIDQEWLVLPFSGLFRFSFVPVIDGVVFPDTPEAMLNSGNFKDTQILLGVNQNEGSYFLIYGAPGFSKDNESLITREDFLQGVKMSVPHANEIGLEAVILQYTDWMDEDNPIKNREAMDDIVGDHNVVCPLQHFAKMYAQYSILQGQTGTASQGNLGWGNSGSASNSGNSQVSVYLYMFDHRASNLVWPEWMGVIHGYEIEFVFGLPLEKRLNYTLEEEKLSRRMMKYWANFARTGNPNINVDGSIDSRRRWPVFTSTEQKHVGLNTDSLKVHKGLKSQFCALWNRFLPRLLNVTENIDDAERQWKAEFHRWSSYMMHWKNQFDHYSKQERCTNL
Chain of Cholinesterase (P81908 whole entry): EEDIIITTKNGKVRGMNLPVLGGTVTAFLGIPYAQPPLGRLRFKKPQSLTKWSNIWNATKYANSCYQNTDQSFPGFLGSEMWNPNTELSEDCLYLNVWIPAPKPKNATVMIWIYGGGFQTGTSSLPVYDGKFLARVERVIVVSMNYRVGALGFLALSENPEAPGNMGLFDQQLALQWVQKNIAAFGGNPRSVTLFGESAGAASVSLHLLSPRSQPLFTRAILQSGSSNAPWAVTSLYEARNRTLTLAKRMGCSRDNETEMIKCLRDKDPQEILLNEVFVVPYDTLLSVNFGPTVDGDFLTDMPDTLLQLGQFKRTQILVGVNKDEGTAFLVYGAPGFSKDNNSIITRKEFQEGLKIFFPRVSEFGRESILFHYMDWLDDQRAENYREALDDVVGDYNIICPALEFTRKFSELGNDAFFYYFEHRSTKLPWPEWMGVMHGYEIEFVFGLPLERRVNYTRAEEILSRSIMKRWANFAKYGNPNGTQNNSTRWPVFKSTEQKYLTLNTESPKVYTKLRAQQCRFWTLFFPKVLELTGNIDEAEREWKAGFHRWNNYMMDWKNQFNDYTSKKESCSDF

Row | SMILES | Activity [1] [%] | Activity [2] [%] | Ratio IC50 [3] | Activity [4] [%] | IC50 [5] [µM] | inhibition at 1 µM [6] [%] | Activity [7] [%] | Activity [8] [%] | Activity [9] [%] | IC50 [11] [µM] | Activity [12] [%] | inhibition at 0.1 µM [13] [%] | Activity [14] [%] | Activity [15] [%] | inhibition at 1 µM [16] [%] | Activity [17] [%] | further results
1 | Cc1ccn2c3c(nc2c1)-c1ccccc1NC31CCCCC1 | 58.1 | 75.5 | 1.57 | 75 | 16.4 | 100 | 55.2 | 52.6 | 62.6 | 10.4 | 60.8 | 78.7 | 65.4 | 11.4 | 67.1 | 38.2 | inhibition [10]: inactive
2 | c1ccc2c(c1)NC1(CCCCC1)c1c-2nc2ccccn12 | 58.7 | 78.5 | 1.72 | 52.7 | 34 | 70.6 | 65.8 | 59.1 | 64 | 19.8 | 57 |  | 65.1 | 12.2 | 59.9 | 37.3 | inhibition at 1 µM [18]: 61.7%
3 | Brc1ccc2nc3c(n2c1)C1(CCCCC1)Nc1ccccc1-3 |  | 97.7 | 1.02 | 33.9 | 20 | 100 | 59.5 |  | 88.4 | 19.6 | 94.8 | 91.7 |  | 12.3 |  | 56.5 | Activity [19]: 58%; inhibition at 10 µM [20]: 58.8%; inhibition at 10 µM [21]: 65.6%; Activity [22]: 55.8%; Activity [23]: 64.7%
